The record followed here is ChEMBL document CHEMBL4342435, “Synthesis of novel 4-Boc-piperidone chalcones and evaluation of their cytotoxic activity against highly-metastatic cancer cells” (Bioorg Med Chem Lett, 2020).

One data set deals with LoVo. The data set can be described thus: Growth inhibition of human LoVo cells incubated for 72 hrs by CellTiter-Glo luminescent cell viability. Type of data set: functional.
Data set [1] deals with COLO 205. The data set is described as follows: Growth inhibition of human COLO205 cells incubated for 72 hrs by CellTiter-Glo luminescent cell viability. In kind it is functional. Particulars: COLO 205, 72 h. On the technique in general: In ATP-based viability assays light output follows the ATP content of the culture.
Data set [2] is described as follows: Cytotoxicity against human CCD-18Co cells assessed as reduction in cell viability incubated for 72 hrs by CellTiter-Glo luminescent cell viability. In kind it is cell-based.
Data set [3] is described as follows: Selectivity index, ratio of GI50 for human CCD-18Co cells to GI50 for human LoVo cells.
A short description of data set [4]: Selectivity index, ratio of GI50 for human CCD-18Co cells to GI50 for human COLO205 cells.
The subject of data set [5] is PC-3. The data set is described as follows: Growth inhibition of human PC3 cells incubated for 48 hrs by MTS assay. Type of data set: functional. Particulars: PC-3, 48 h. In a few lines: (§1)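 MTS viability on PC3 and 22RV1 prostate cancer cells after 48h incubation. […] DMSO control. Triplicates (N=3). One-way ANOVA with Dunnett's test, mean ± SEM, P<0.05.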
(Formazan colour is commonly taken as a measure of viable cells.)

For data set [6], the system named is CWR22R. The data set is described as follows: Growth inhibition of human 22Rv1 cells incubated for 48 hrs by MTS assay. Type of data set: functional. The note with it: 22Rv1, 48 h. An outline of the steps: as §1
In data set [7] the test system is CWR22R. The data set is described as follows: Antiproliferative activity human 22Rv1 cells assessed as reduction in Ki67 protein level at GI50 incubated for 48 hrs by DAPI staining based immunofluorescence assay. In kind it is functional, cell-based.
Data set [8] is described as follows: Inhibition of TNFalpha-induced NFkappaB activation in human HEK293 cells preincubated for 16 hrs followed by TNFalpha addition and measured after 6 hrs by luminescence based assay. In kind it is cell-based.
Data set [9] deals with PC-3. The data set is described as follows: Antiproliferative activity human PC3 cells assessed as reduction in Ki67 protein level at GI50 incubated for 48 hrs by DAPI staining based immunofluorescence assay. In kind it is functional, cell-based.
The subject of data set [10] is COLO 205. The data set is described as follows: Induction of apoptosis in human COLO205 cells at GI50 incubated for 24 hrs by Annexin V-FITC/Hoechst/propidium iodide staining based cell counting method (reference value: 10.7%). In kind it is functional.
The test system of data set [11] is COLO 205. The data set is described as follows: Induction of apoptosis in human COLO205 cells assessed as activation of caspases 7 at GI50 by fluorescent inhibitor probe FAM-DEVD-FMK staining based fluorescence assay (reference value: 15.3%). In kind it is functional. On the set-up: scale not given: the % may be the effect or the level left. An outline of the steps: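 COLO-205 cells treated at the concentrations listed in the GI50 table. Active caspases 3 and 7 labelled with the fluorescent inhibitor probe FAM-DEVD-FMK and read by flow cytometry. Untreated negative control, camptothecin positive control. Triplicate (N=3), P<0.05 versus vehicle.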

Structures are written as SMILES. In brackets after ≈: the same amount, converted by molar mass. Activity calls are given as the source filed them. No cut-off for these calls is given here.

With `COc1cc(/C=C/C(=O)/C=C/c2ccc(O)c(OC)c2)ccc1O`, the GI50 with LoVo worked out at 10 µg/mL (≈ 30.6 µM); with COLO 205 [1] it was 19.4 µg/mL (≈ 59.4 µM); in the data set with PC-3 [5] it was 24.8 µg/mL (≈ 76 µM); in the data set with CWR22R [6], 22.7 µg/mL (≈ 69.6 µM). For the same compound, the GI50 at 72 h in data set [2] was 15.1 µg/mL (≈ 46.3 µM). Further, the results for the RatioGI50 in data set [3] and in data set [4] were 1.5 and 0.8, respectively. Besides, in the data set with CWR22R [7], the outcome was Active.

In the case of `COc1cc(/C=C2\CN(C(=O)OC(C)(C)C)C/C(=C\c3ccc(O)c(OC)c3)C2=O)ccc1O`, the figures for the GI50 in the data set with LoVo and in the data set with COLO 205 [1] were 9.6 µg/mL (≈ 20.5 µM) and 27.4 µg/mL (≈ 58.6 µM), respectively. Also, the GI50 at 72 h in data set [2] is 18.3 µg/mL (≈ 39.1 µM). Moreover, the RatioGI50 came out at 1.9 in data set [3] and 0.7 in data set [4].

`COc1cc(/C=C/C(=O)CC(=O)/C=C/c2ccc(O)c(OC)c2)ccc1O` [CURCUMIN]: the GI50 with LoVo was 4.3 µg/mL (≈ 11.7 µM); with COLO 205 [1] it was 12.7 µg/mL (≈ 34.5 µM); in the data set on PC-3 [5] it was 13.8 µg/mL (≈ 37.5 µM); in the data set on CWR22R [6], 14.3 µg/mL (≈ 38.8 µM). In addition, the GI50 at 72 h in data set [2] worked out at 7.2 µg/mL (≈ 19.5 µM). The same compound came in with an IC50 in [8] of 7.7 µg/mL (≈ 20.9 µM). Further, the outcome in the data set on PC-3 [9] and with CWR22R [7] was Active.

With `CC(C)(C)OC(=O)N1C/C(=C\c2cccc(O)c2)C(=O)/C(=C/c2cccc(O)c2)C1`, the GI50 in the data set on LoVo was 4.1 µg/mL (≈ 10.1 µM); in the data set with COLO 205 [1] it was 11.7 µg/mL (≈ 28.7 µM). Moreover, the GI50 at 72 h in [2] turned out to be 6.4 µg/mL (≈ 15.7 µM). For the same compound, the figures for the RatioGI50 in data set [3] and in data set [4] were 1.6 and 0.5, respectively.

`CC(C)(C)OC(=O)N1C/C(=C\c2ccc(O)cc2)C(=O)/C(=C/c2ccc(O)cc2)C1`: the GI50 in the data set on LoVo stood at 3.5 µg/mL (≈ 8.59 µM); in the data set with COLO 205 [1], 20.9 µg/mL (≈ 51.3 µM); with PC-3 [5], 22.9 µg/mL (≈ 56.2 µM); in the data set on CWR22R [6], 17.1 µg/mL (≈ 42 µM). In addition, the GI50 at 72 h in data set [2] was determined as 6.4 µg/mL (≈ 15.7 µM). Further, the RatioGI50 amounted to 1.8 in [3] and 0.3 in data set [4]. For the same compound, the outcome with PC-3 [9] and with CWR22R [7] was Active.

With `CC(C)(C)OC(=O)N1C/C(=C\c2ccccc2)C(=O)/C(=C/c2ccccc2)C1`, the GI50 amounted to 6.1 µg/mL (≈ 16.2 µM) in the data set on LoVo and 34.7 µg/mL (≈ 92.4 µM) in the data set on COLO 205 [1]. Further, the GI50 at 72 h in [2] was determined as 12.4 µg/mL (≈ 33 µM). The RatioGI50 worked out at 2 in data set [3] and 0.4 in [4].

For `COc1ccc(/C=C2\CN(C(=O)OC(C)(C)C)C/C(=C\c3ccc(OC)cc3OC)C2=O)c(OC)c1`, the GI50 with LoVo is 2 µg/mL (≈ 4.04 µM); in the data set on COLO 205 [1] it was 0.84 µg/mL (≈ 1.7 µM). The GI50 at 72 h in data set [2] was found to be 1.2 µg/mL (≈ 2.42 µM). The RatioGI50 in [4] was 1.4. The Activity in the data set with COLO 205 [10] came out at 62%; in the data set with COLO 205 [11], 35.7%.

As to `CC[C@@]1(O)C(=O)OCc2c1cc1n(c2=O)Cc2cc3ccccc3nc2-1` [CAMPTOTHECIN], the Activity in the data set with COLO 205 [10] was 37.3%; with COLO 205 [11], 59.3%.

For the compound `CC(C)(C)OC(=O)N1C/C(=C\c2ccccc2C(F)(F)F)C(=O)/C(=C/c2ccccc2C(F)(F)F)C1`, the GI50 was found to be 4.6 µg/mL (≈ 8.99 µM) in the data set with LoVo and 4.5 µg/mL (≈ 8.8 µM) in the data set on COLO 205 [1]. Further, in [2], the GI50 at 72 h worked out at 7.6 µg/mL (≈ 14.9 µM). Further, the RatioGI50 in data set [3] and in data set [4] was 1.7 in each case. For the same compound, the Activity with COLO 205 [10] was 35%; in the data set on COLO 205 [11], 31.5%. In addition, the IC50 in data set [8] was 27.2 µg/mL (≈ 53.2 µM).

Regarding `CC(=O)O[C@@]12CO[C@@H]1C[C@H](O)[C@@]1(C)C(=O)[C@H](O)C3=C(C)[C@@H](OC(=O)[C@H](O)[C@@H](NC(=O)OC(C)(C)C)c4ccccc4)C[C@@](O)([C@@H](OC(=O)c4ccccc4)[C@H]21)C3(C)C` [DOCETAXEL ANHYDROUS], the results for the GI50 with PC-3 [5] and in the data set with CWR22R [6] were 0.009 µg/mL (≈ 0.0111 µM) and 0.006 µg/mL (≈ 0.00743 µM), respectively. Moreover, the outcome in the data set on PC-3 [9] and with CWR22R [7] was Active.

In general, GI50 refers to the concentration giving 50% growth inhibition. A word on the IC50: it is the concentration that gives 50% inhibition.
